The values below come from ChEMBL document CHEMBL4138048, “Synthesis of substituted 2H-benzo[e]indazole-9-carboxylate as a potent antihyperglycemic agent that may act through IRS-1, Akt and GSK-3β pathways” (Medchemcomm, 2017).

Calls of active or inactive are those of the source. No cut-off for these calls is given here.

One assay concerns L6. Briefly: Stimulation of [3H]2-deoxyglucose uptake in rat L6 cells at 10 uM incubated for 16 hrs by scintillation counting method. In kind it is functional, cell-based. The method, boiled down:
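L6 myotubes incubated with the compound […]; insulin at 100 nM for 20 min served as the positive control. Uptake of ³H-2-deoxyglucose measured and expressed as fold stimulation relative to the control condition.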

A further assay has as its system HepG2. The assay is described as follows: Stimulation of [3H]2-deoxyglucose uptake in human HepG2 cells at 10 uM incubated for 16 hrs by scintillation counting method. In kind it is functional, cell-based.
Assay [1] deals with Mus musculus. The assay is described as follows: Antihyperglycemic activity in db/db mouse assessed as improvement on glucose tolerance by measuring blood glucose AUC level at 10 mg/kg, po qd for 10 days by oral glucose tolerance test. In kind it is functional. In a few lines:
(§1)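 db/db mice dosed orally once daily for 15 consecutive days at 3, 10 or 30 mg/kg, with vehicle controls and pioglitazone at 10 mg/kg. Oral glucose tolerance tests on day 10 and day 15. Overall improvement in glucose tolerance calculated against vehicle control. Mean % change in 5 animals per group.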

Assay [2] has as its system Mus musculus. Briefly: Antihyperglycemic activity in db/db mouse assessed as improvement on glucose tolerance by measuring blood glucose AUC level at 10 mg/kg, po qd for 15 days by oral glucose tolerance test. The class given is functional. In a few lines:
as §1

Assay [3] deals with Mus musculus. The assay is described as follows: Antihyperglycemic activity in db/db mouse assessed as reduction in blood glucose level at 10 mg/kg, po qd and measured on day 4 by oral glucose tolerance test. The class given is functional, organism-based. In a few lines:
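Type 2 diabetic db/db mice dosed orally once a day for 15 days at 3, 10 or 30 mg/kg, with pioglitazone at 10 mg/kg as standard. Blood glucose measured daily and profile compared with vehicle-treated animals. Mean % change in 5 animals per group.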

Assay [4] relates to Mus musculus. Briefly: Antihyperglycemic activity in db/db mouse assessed as reduction in cholesterol level at 10 mg/kg, po qd for 15 days. The class given is functional. Also on record: scale not given: the % may be the effect or the level left. The method, boiled down: (§2)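 db/db mice given 3, 10 or 30 mg/kg orally once a day for 15 consecutive days, alongside vehicle controls. Serum triglyceride, total cholesterol, HDL-C and insulin measured, along with fasting blood glucose. Expressed as mean % change in 5 animals per group versus control.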

The test system of assay [5] is Mus musculus. Briefly: Antihyperglycemic activity in db/db mouse assessed as reduction in fasting blood glucose level at 10 mg/kg, po qd for 15 days. The class given is functional. Also on record: scale not given: the % may be the effect or the level left. The method, boiled down: as §2
Assay [6] deals with Mus musculus. The assay is described as follows: Antihyperglycemic activity in db/db mouse assessed as increase in HDL-C level at 10 mg/kg, po qd for 15 days. The class given is functional. The method, boiled down: as §2
For assay [7], the system named is Mus musculus. The assay is described as follows: Antihyperglycemic activity in db/db mouse assessed as reduction in triglyceride level at 10 mg/kg, po qd for 15 days. In kind it is functional. Also on record: scale not given: the % may be the effect or the level left. In a few lines:
as §2

Assay [8] relates to Mus musculus. The assay is described as follows: Antihyperglycemic activity in db/db mouse assessed as reduction in insulin level at 10 mg/kg, po qd for 15 days. The class given is functional. Also on record: scale not given: the % may be the effect or the level left. The method, boiled down: as §2

Turning to `COC(=O)c1c(SC)cc(-c2ccccc2)c2c1-c1cn(-c3ccccc3)nc1CC2`, the outcome with L6 was inactive.

`COC(=O)c1c(SC)cc(-c2ccc(OC)cc2)c2c1-c1cn(-c3ccccc3)nc1CC2`: the outcome with L6 was inactive.

For `CN(C)C(=N)NC(=N)N`, the outcome in the assay with HepG2 was Active.

Take `COC(=O)c1c(SC)cc(-c2ccc(F)cc2)c2c1-c1cn(-c3ccccc3)nc1CC2`: the result in the assay on L6 was inactive.

In the case of `COC(=O)c1c(SC)cc(-c2ccc3ccc4cccc5ccc2c3c45)c2c1-c1cn(-c3ccccc3)nc1CC2`, the result with L6 was inactive.

`COC(=O)c1c(S(C)(=O)=O)cc(-c2ccc(F)cc2)c2c1-c1cn(-c3ccccc3)nc1CC2`: the result in the assay with L6 was inactive.

For the compound `COC(=O)c1c(SC)cc(-c2ccc(Cl)cc2)c2c1-c1cn(-c3ccccc3)nc1CC2`, the outcome in the assay with L6 was inactive.

`COC(=O)c1c(SC)cc(-c2ccc(Br)cc2)c2c1-c1cn(-c3ccccc3)nc1CC2`: the outcome in the assay with L6 was inactive.

For the compound `CCc1ccc(CCOc2ccc(CC3SC(=O)NC3=O)cc2)nc1` (stereo not drawn) [PIOGLITAZONE], the Activity in the assay with Mus musculus [1] is on record as 34.8%; in the assay on Mus musculus [2], 45.4%; with Mus musculus [4], 15.1%; with Mus musculus [5] it was 59.1%; with Mus musculus [6], 23.9%; with Mus musculus [7] it was 9.58%. In addition, the Activity with Mus musculus [8] was found to be 58.1%. In the assay on Mus musculus [3], the outcome was Active.

Consider `COC(=O)c1c(SC)cc(-c2cccs2)c2c1-c1cn(-c3ccccc3)nc1CC2`, for which, in the assay on L6, the result was inactive.

With `COC(=O)c1c(S(C)(=O)=O)cc(-c2ccc(C)cc2)c2c1-c1cn(-c3ccccc3)nc1CC2`, in the assay with L6, the result was inactive.
